pIC50: −log10 of the molar value.
Tests used:
P388 [1] = assay: Antitumor activity in mice against leukemia P388 cells at 8.9 uM/kg was expressed as ratio of average survival time; format: functional, Mus musculus
Procedure, shortened: (§1)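 Mice bearing P388 leukemia were tested under NCI protocols, with doses given in µmol/kg. Toxicity was evaluated on day 5. Efficacy is reported as T/C, the mean survival time of treated mice divided by that of untreated controls, ×100. Values are usually the average of two tests. A T/C above 120 was taken as activity.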

P388 [2] = assay: Antitumor activity in mice against leukemia P388 cells at 4.5 umol/kg; format: functional, Mus musculus; procedure, shortened: as §1
L1210 [3] = assay: Inhibition of incorporation of tritiated thymidine in the DNA of actively growing L1210 cells; format: functional, cell-based; conditions: Mus musculus
Procedure, shortened: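 Actively growing L1210 cells are exposed to the drug, dissolved first in Me₂SO (final Me₂SO 1%). Incorporation of tritiated thymidine into DNA or tritiated uridine into RNA is measured. IC₅₀ is the concentration giving 50% reduction in incorporation.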

P388 [4] = assay: Antitumor activity in mice against leukemia P388 cells at 8.9 uM/kg; format: functional, Mus musculus; procedure, shortened: as §1
B16 [5] = assay: Antitumor activity in mice against melanoma B16 cells at 8.6 uM/kg was expressed as ratio of average survival time; format: functional, Mus musculus
B16 [6] = assay: Antitumor activity in mice against melanoma B16 cells at 34.2 uM/kg was expressed as ratio of average survival time; format: functional, Mus musculus
B16 [7] = assay: Antitumor activity in mice against melanoma B16 cells at 17.1 uM/kg was expressed as ratio of average survival time; format: functional, Mus musculus
P388 [8] = assay: Antitumor activity in mice against leukemia P388 cells at 17.9 survival time; format: functional, Mus musculus; procedure, shortened: as §1
P388 [9] = assay: Antitumor activity in mice against leukemia P388 cells at 4.5 umol/kg was expressed as ratio of average survival time; format: functional, Mus musculus; procedure, shortened: as §1
P388 [10] = assay: Antitumor activity in mice against leukemia P388 cells at 17.9 uM/kg; format: functional, Mus musculus; procedure, shortened: as §1
L1210 [11] = assay: Inhibition of incorporation of tritiated uridine in the RNA of actively growing L1210 cells; conditions: Mus musculus
P388 [12] = assay: Antitumor activity in mice against leukemia P388 cells at 1.3 uM/kg was expressed as ratio of average survival time; format: functional, Mus musculus
P388 [13] = assay: Antitumor activity in mice against leukemia P388 cells at 0.05 umol/kg; format: functional, Mus musculus
Procedure, shortened: (§2)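 Mouse survival assay run under NCI protocols. Activity is expressed as T/C: average survival time of treated mice over untreated mice × 100. Values are usually the average of two tests. Toxicity is evaluated on day 5. A T/C above 120 is taken as activity.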

P388 [14] = assay: Antitumor activity in mice against leukemia P388 cells at 0.11 umol/kg was expressed as ratio of average survival time; format: functional, Mus musculus; procedure, shortened: as §1
B16 [15] = assay: Antitumor activity in mice against melanoma B16 cells at 0.04 uM/kg was expressed as ratio of average survival time; format: functional, Mus musculus
B16 [16] = assay: Antitumor activity in mice against melanoma B16 cells at 0.09 uM/kg; format: functional, Mus musculus; procedure, shortened: as §2
P388 [17] = assay: Antitumor activity in mice against leukemia P388 cells at 0.22 umol/kg was expressed as ratio of average survival time; format: functional, Mus musculus; procedure, shortened: as §1
B16 [18] = assay: Antitumor activity in mice against melanoma B16 cells at 0.04 uM/kg; format: functional, Mus musculus; procedure, shortened: as §2
B16 [19] = assay: Antitumor activity in mice against melanoma B16 cells at 0.16 uM/kg was expressed as ratio of average survival time; format: functional, Mus musculus
P388 [20] = assay: Antitumor activity in mice against leukemia P388 cells at 0.05 umol/kg was expressed as ratio of average survival time; format: functional, Mus musculus; procedure, shortened: as §1
B16 [21] = assay: Antitumor activity in mice against melanoma B16 cells at 0.09 uM/kg was expressed as ratio of average survival time; format: functional, Mus musculus
P388 [22] = assay: Antitumor activity in mice against leukemia P388 cells at 0.22 umol/kg; format: functional, Mus musculus; procedure, shortened: as §2
P388 [23] = assay: Antitumor activity in mice against leukemia P388 cells at 0.11 umol/kg; format: functional, Mus musculus; procedure, shortened: as §2
B16 [24] = assay: Antitumor activity in mice against melanoma B16 cells at 0.17 umol/kg was expressed as ratio of average survival time; format: functional, Mus musculus
P388 [25] = assay: Antitumor activity in mice against leukemia P388 cells at 3.4 uM/kg was expressed as ratio average survival time; format: functional, Mus musculus; procedure, shortened: as §1
P388 [26] = assay: Antitumor activity in mice against leukemia P388 cells at 0.43 survival time; format: functional, Mus musculus; procedure, shortened: as §1
B16 [27] = assay: Antitumor activity in mice against melanoma B16 cells at 1.1 uM/kg; format: functional, Mus musculus; procedure, shortened: as §2
P388 [28] = assay: Antitumor activity in mice against leukemia P388 cells at 1.7 uM/kg; format: functional, Mus musculus; procedure, shortened: as §2
B16 [29] = assay: Antitumor activity in mice against melanoma B16 cells at 0.55 uM/kg was expressed as ratio of average survival time; format: functional, Mus musculus
P388 [30] = assay: Antitumor activity in mice against leukemia P388 cells at 0.85 uM/kg; format: functional, Mus musculus; procedure, shortened: as §2
B16 [31] = assay: Antitumor activity in mice against melanoma B16 cells at 2.2 uM/kg; format: functional, Mus musculus; procedure, shortened: as §2
B16 [32] = assay: Antitumor activity in mice against melanoma B16 cells at 2.2 uM/kg was expressed as ratio of average survival time; format: functional, Mus musculus
P388 [33] = assay: Antitumor activity in mice against leukemia P388 cells at 3.4 uM/kg; format: functional, Mus musculus; procedure, shortened: as §2
B16 [34] = assay: Antitumor activity in mice against melanoma B16 cells at 0.55 uM/kg; format: functional, Mus musculus; procedure, shortened: as §2
P388 [35] = assay: Antitumor activity in mice against leukemia P388 cells at 1.7 uM/kg was expressed as ratio of average survival time; format: functional, Mus musculus; procedure, shortened: as §1
P388 [36] = assay: Antitumor activity in mice against leukemia P388 cells at 0.85 uM/kg was expressed as ratio of average survival time; format: functional, Mus musculus; procedure, shortened: as §1
P388 [37] = assay: Antitumor activity in mice against leukemia P388 cells at 0.43 uM/kg; format: functional, Mus musculus; procedure, shortened: as §2
B16 [38] = assay: Antitumor activity in mice against melanoma B16 cells at 1.1 uM/kg was expressed as ratio of average survival time; format: functional, Mus musculus
P388 [39] = assay: Antitumor activity in mice against leukemia P388 cells at 1.4 uM/kg was expressed as ratio of average survival time; format: functional, Mus musculus
P388 [40] = assay: Antitumor activity in mice against leukemia P388 cells at 0.21 survival time; format: functional, Mus musculus; procedure, shortened: as §1
P388 [41] = assay: Antitumor activity in mice against leukemia P388 cells at 1.7 umol/kg was expressed as ratio of average survival time; format: functional, Mus musculus; procedure, shortened: as §1
P388 [42] = assay: Antitumor activity in mice against leukemia P388 cells at 0.86 survival time; format: functional, Mus musculus; procedure, shortened: as §1
P388 [43] = assay: Antitumor activity in mice against leukemia P388 cells at 1.7 umol/kg; format: functional, Mus musculus; procedure, shortened: as §2
P388 [44] = assay: Antitumor activity in mice against leukemia P388 cells at 0.86 uM/kg; format: functional, Mus musculus; procedure, shortened: as §2

**Q.** How did the T/C (P388 [1]) turn out when `CC[n+]1c(-c2ccccc2)c2cc(N)ccc2c2ccc(N)cc21.[Cl-]` was run?
**A.** Its T/C is 150%.

**Q.** And the T/C (P388 [2])?
**A.** The T/C was 10.

**Q.** What about the pIC50 (L1210 [3]) of the same compound?
**A.** The pIC50 was 4.51.

**Q.** What about the T/C (P388 [4]) of the same compound?
**A.** The T/C was 18.

**Q.** What about the T/C (B16 [5]) of the same compound?
**A.** Its T/C is 108%.

**Q.** What about the T/C (B16 [6]) of the same compound?
**A.** The T/C was 135%.

**Q.** What about the T/C (B16 [7]) of the same compound?
**A.** The T/C was 112%.

**Q.** What about the T/C (P388 [8]) of the same compound?
**A.** Its T/C is 149%.

**Q.** And the T/C (P388 [9])?
**A.** The T/C was 135%.

**Q.** What about the T/C (P388 [10]) of the same compound?
**A.** The T/C was 24.

**Q.** What about the pIC50 (L1210 [11]) of the same compound?
**A.** Its pIC50 is 4.96.

**Q.** With `COc1cccc2c1C(=O)c1c(O)c3c(c(O)c1C2=O)C[C@@](O)(C(=O)CO)C[C@@H]3O[C@H]1C[C@H](N)[C@H](O)[C@H](C)O1` [DOXORUBICIN] as the compound, how does the T/C (P388 [12]) read?
**A.** Its T/C is 197.

**Q.** With `COc1cccc(-c2c3cc(N)ccc3c3ccc(N)cc3[n+]2C)c1` as the compound, how does the pIC50 (L1210 [3]) read?
**A.** Its pIC50 is 4.60.

**Q.** What about the pIC50 (L1210 [11]) of the same compound?
**A.** Its pIC50 is 5.00.

**Q.** Which results are given for `C[n+]1c(-c2cccc(OCCCCCCCOc3cccc(-c4c5cc(N)ccc5c5ccc(N)cc5[n+]4C)c3)c2)c2cc(N)ccc2c2ccc(N)cc21.[Br-].[Br-]`?
**A.** T/C (P388 [13]): 5; T/C (P388 [14]): 126%; T/C (B16 [15]): 116%; T/C (B16 [16]): 136; T/C (P388 [17]): 120%; T/C (B16 [18]): 116; T/C (B16 [19]): 134%; pIC50 (L1210 [3]): 4.92; T/C (P388 [20]): 120%; T/C (B16 [21]): 136%; T/C (P388 [22]): 40; pIC50 (L1210 [11]): 6.22; T/C (P388 [23]): 13; T/C (B16 [24]): 138%

**Q.** With `C[n+]1c(-c2cccc(OCCOCCOc3cccc(-c4c5cc(N)ccc5c5ccc(N)cc5[n+]4C)c3)c2)c2cc(N)ccc2c2ccc(N)cc21.[Br-].[Br-]` as the compound, how does the T/C (P388 [25]) read?
**A.** The T/C was 152%.

**Q.** And the T/C (P388 [26])?
**A.** The T/C was 124%.

**Q.** What about the T/C (B16 [27]) of the same compound?
**A.** The T/C was 127.

**Q.** What about the pIC50 (L1210 [3]) of the same compound?
**A.** Its pIC50 is 3.73.

**Q.** What about the T/C (P388 [28]) of the same compound?
**A.** Its T/C is 28.

**Q.** What about the T/C (B16 [29]) of the same compound?
**A.** Its T/C is 109%.

**Q.** What about the T/C (P388 [30]) of the same compound?
**A.** Its T/C is 37.

**Q.** What about the T/C (B16 [31]) of the same compound?
**A.** The T/C was 142.

**Q.** What about the T/C (B16 [32]) of the same compound?
**A.** The T/C was 142%.

**Q.** What about the T/C (P388 [33]) of the same compound?
**A.** Its T/C is 39.

**Q.** And the T/C (B16 [34])?
**A.** Its T/C is 109.

**Q.** What about the T/C (P388 [35]) of the same compound?
**A.** The T/C was 156%.

**Q.** And the T/C (P388 [36])?
**A.** Its T/C is 132%.

**Q.** What about the pIC50 (L1210 [11]) of the same compound?
**A.** Its pIC50 is 4.80.

**Q.** What about the T/C (P388 [37]) of the same compound?
**A.** The T/C was 20.

**Q.** And the T/C (B16 [38])?
**A.** Its T/C is 127%.

**Q.** `COc1cccc2c1C(=O)c1c(O)c3c(c(O)c1C2=O)C[C@@](O)(C(C)=O)C[C@@H]3O[C@H]1C[C@H](N)[C@H](O)[C@H](C)O1` [DAUNORUBICIN] was tested. Which T/C (P388 [39]) did it give?
**A.** The T/C was 160.

**Q.** `C[n+]1c(-c2cccc(OCCCCCCCCCCOc3cccc(-c4c5cc(N)ccc5c5ccc(N)cc5[n+]4C)c3)c2)c2cc(N)ccc2c2ccc(N)cc21.[Cl-].[Cl-]` was tested. Which T/C (P388 [40]) did it give?
**A.** Its T/C is 141%.

**Q.** What about the T/C (P388 [26]) of the same compound?
**A.** The T/C was 156%.

**Q.** What about the pIC50 (L1210 [3]) of the same compound?
**A.** The pIC50 was 5.77.

**Q.** And the T/C (P388 [41])?
**A.** The T/C was 158%.

**Q.** And the T/C (P388 [42])?
**A.** Its T/C is 160%.

**Q.** What about the T/C (P388 [43]) of the same compound?
**A.** The T/C was 33.

**Q.** What about the pIC50 (L1210 [11]) of the same compound?
**A.** Its pIC50 is 6.52.

**Q.** And the T/C (P388 [44])?
**A.** Its T/C is 15.
